Here are results for 1 compound from ChEMBL document CHEMBL1275429, “Pharmacodynamic characterization of ceftobiprole in experimental pneumonia caused by phenotypically diverse Staphylococcus aureus strains” (Antimicrob Agents Chemother, 2008).

The test system of series [1] is Staphylococcus aureus. The experiment in a line: Antimicrobial activity against methicillin-susceptible Staphylococcus aureus 29213 infected in BALB/cAnNCr mouse assessed as decrease in bacterial density in lungs at 1 to 25 mg/kg, sc administered as 1 to 5 times/day after 24 hrs […] relative to control. Particulars: route subcutaneous. In kind it is functional. In a few lines:
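Female BALB/cAnNCr mice (7–9 weeks) were made neutropenic with cyclophosphamide i.p. at 250 mg/kg on day −4 and 100 mg/kg on day −1. Under isoflurane, mice received an oral inoculum in 3% mucin/saline, with nostrils blocked until aspiration. Drug (1–25 mg/kg s.c., once to five times daily, water vehicle) or sham started 6 h post-inoculation. Lungs were harvested at 24 h, homogenized and plated on blood and Columbia agar at 35°C. Mean log10 CFU/ml was compared with the 0-h untreated baseline; 5 mice per group.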

A short description of series [2]: fT>MIC required for stasis inhibition of community acquired methicillin-resistant Staphylococcus aureus 147 infection in neutropenic BALB/cAnNCr mouse. In kind it is functional. In outline:
(§1)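 Same neutropenic murine pneumonia model, with 24-h lung log10 CFU change (5 mice per group; 1–25 mg/kg s.c., 1–5 times daily). […] ED50, ED80 and stasis exposures were taken from a sigmoid Emax fit for each isolate.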

A short description of series [3]: fT>MIC required for stasis inhibition of community acquired methicillin-resistant Staphylococcus aureus 144 infection in neutropenic BALB/cAnNCr mouse. In kind it is functional. In outline:
as §1

Series [4] in a line: fT>MIC required for stasis inhibition of hospital acquired methicillin-resistant Staphylococcus aureus 152 infection in neutropenic BALB/cAnNCr mouse. In kind it is functional. In outline: as §1
A short description of series [5]: fT>MIC required for stasis inhibition of hospital acquired methicillin-resistant Staphylococcus aureus 56 infection in neutropenic BALB/cAnNCr mouse. In kind it is functional. In outline: as §1
Series [6] is described as follows: fT>MIC required for 50% inhibition of community acquired Staphylococcus aureus 146 infection in neutropenic BALB/cAnNCr mouse. In kind it is functional.
A short description of series [7]: fT>MIC required for 50% inhibition of community acquired Staphylococcus aureus 144 infection in neutropenic BALB/cAnNCr mouse. In kind it is functional. In outline: as §1
Series [8] can be described thus: fT>MIC required for 80% inhibition of community acquired methicillin-resistant Staphylococcus aureus 146 infection in neutropenic BALB/cAnNCr mouse. In kind it is functional. In a few lines: as §1
Series [9] can be described thus: fT>MIC required for 80% inhibition of methicillin-susceptible Staphylococcus aureus […] infection in neutropenic BALB/cAnNCr mouse. In kind it is functional.
Series [10] can be described thus: fCmax/MIC in neutropenic BALB/cAnNCr mouse plasma infected with Staphylococcus aureus at 1 to 25 mg/kg, sc administered 1 to 5 times/day after 24 hrs by HPLC. In kind it is functional. Particulars: route subcutaneous. In outline: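 Exposure indices used free plasma drug, correcting with 19% mouse protein binding supplied by the sponsor. The regimens were s.c. 1–25 mg/kg given 1–5 times daily for 24 h to neutropenic mice with S. aureus pneumonia. MICs were determined in triplicate by CLSI broth microdilution. PK came from the single-dose HPLC study.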

Series [11] is described as follows: Elimination half life in neutropenic BALB/cAnNCr mouse infected with Staphylococcus aureus at 2.5 mg/kg, sc administered as single dose after 6 hrs of infection. The settings on record: in vivo. In kind it is ADME, organism-based. Also on record: dose 2.5 mg/kg, route subcutaneous. In outline:
(§2)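 Female BALB/cAnNCr mice (7-9 weeks, 15-22 g) made neutropenic with cyclophosphamide, 250 mg/kg i.p. on day -4 and 100 mg/kg i.p. on day -1. Infected by oral aspiration of HA-MRSA 56 (10^7 CFU/ml in 3% mucin/saline). Single s.c. dose in sterile water given 6 h post-challenge. Plasma (EDTA, citric acid-stabilized) taken at 0.25-4 h, six mice per time point. Assayed by validated HPLC (LOQ 0.01 µg/ml); one-compartment analysis.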

The subject of series [12] is Mus musculus. The experiment in a line: Volume of distribution in neutropenic BALB/cAnNCr mouse infected with Staphylococcus aureus at 25 mg/kg, sc administered as single dose after 6 hrs of infection. In kind it is ADME, organism-based. Also on record: dose 25 mg/kg, route subcutaneous. Particulars: in vivo. In outline: (§3)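 Neutropenic female mice (cyclophosphamide i.p. 250 mg/kg day −4, 100 mg/kg day −1) with HA-MRSA 56 pneumonia (oral inoculum, 10^7 CFU/ml in 3% mucin). Single s.c. dose in sterile water. Plasma by intracardiac puncture at 0.25–4 h, six mice per time point, stabilized with citric acid. Assayed by validated HPLC (LOQ 0.01 µg/ml). Parameters from one-compartment analysis.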

Series [13] deals with Mus musculus. As to the kind of experiment: Volume of distribution in neutropenic BALB/cAnNCr mouse infected with Staphylococcus aureus at 1 mg/kg, sc administered as single dose after 6 hrs of infection. In kind it is ADME, organism-based. Also on record: dose 1 mg/kg, route subcutaneous. Particulars: in vivo. In a few lines:
as §3

The nature of series [14]: AUC (0 to infinity) in neutropenic BALB/cAnNCr mouse infected with Staphylococcus aureus at 25 mg/kg, sc administered as single dose after 6 hrs of infection. In kind it is ADME, organism-based. Also on record: time infinity, dose 25 mg/kg, route subcutaneous. Particulars: plasma. In outline: as §3
The nature of series [15]: AUC (0 to infinity) in neutropenic BALB/cAnNCr mouse infected with Staphylococcus aureus at 2.5 mg/kg, sc administered as single dose after 6 hrs of infection. Also on record: time infinity, dose 2.5 mg/kg, route subcutaneous. The settings on record: plasma. In kind it is ADME, organism-based. In a few lines:
as §2

A short description of series [16]: AUC (0 to infinity) in neutropenic BALB/cAnNCr mouse infected with Staphylococcus aureus at 1 mg/kg, sc administered as single dose after 6 hrs of infection. The settings on record: plasma. Also on record: time infinity, dose 1 mg/kg, route subcutaneous. In kind it is ADME, organism-based. In outline:
as §3

The nature of series [17]: Tmax in neutropenic BALB/cAnNCr mouse infected with Staphylococcus aureus at 10 mg/kg, sc administered as single dose after 6 hrs of infection. In kind it is ADME, organism-based. Also on record: dose 10 mg/kg, route subcutaneous. The settings on record: in vivo. In a few lines: as §3
A short description of series [18]: Tmax in neutropenic BALB/cAnNCr mouse infected with Staphylococcus aureus at 1 mg/kg, sc administered as single dose after 6 hrs of infection. In kind it is ADME, organism-based. Also on record: dose 1 mg/kg, route subcutaneous. The settings on record: in vivo. In outline:
as §3

In series [19] the test system is Staphylococcus aureus. As to the kind of experiment: Antimicrobial activity against hospital acquired methicillin-resistant Staphylococcus aureus 149 by broth microdilution method. In kind it is functional. In a few lines: (§4)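 Broth microdilution run in triplicate following CLSI guidelines. Isolates were stored at –80°C in double-strength skim milk and subcultured twice on Trypticase soy agar with 5% sheep blood before testing.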

In series [20] the test system is Staphylococcus aureus. The experiment in a line: Antimicrobial activity against community acquired methicillin-resistant Staphylococcus aureus 146 by broth microdilution method. In kind it is functional. In outline: as §4
Series [21] is described as follows: fT>MIC required for stasis inhibition of Staphylococcus aureus infection in neutropenic BALB/cAnNCr mouse. In kind it is functional.
Series [22] can be described thus: fAUC/MIC required for 80% inhibition of Staphylococcus aureus infection in neutropenic BALB/cAnNCr mouse. In kind it is functional.
Series [23] can be described thus: fAUC/MIC required for 50% inhibition of Staphylococcus aureus infection in neutropenic BALB/cAnNCr mouse. In kind it is functional.

Each structure is given as a SMILES string. ≈ marks a conversion by molar mass, not a printed value.

For the compound `Nc1nc(/C(=N/O)C(=O)N[C@@H]2C(=O)N3C(C(=O)O)=C(/C=C4\CCN([C@@H]5CCNC5)C4=O)CS[C@H]23)ns1` [CEFTOBIPROLE], the log10cfu in the series with Staphylococcus aureus [1] was 3.9. The “fT>MIC” value is given as 14.9% in [2]; 13.6% in [3]; 13.4% in [4]; 13.1% in [5]; 5.5% in series [6]; 13.8% in series [7]. For the same compound, the “fT>MIC” value in [8] worked out at 6%; in [9], 19.5%; in [21] it was 11%. The fCmax/MIC in [10] turned out to be 1. In addition, the half-life in [11] was 27 min. For the same compound, the figures for the Vd with Mus musculus [12] and with Mus musculus [13] were 0.41 L/kg and 0.19 L/kg, respectively. The AUC(0-inf) worked out at 35200 ng·h/mL in [14], 2570 ng·h/mL in series [15] and 1840 ng·h/mL in series [16]. For the same compound, the Tmax in [17] is 9 min; in series [18], 28.8 min. In addition, the MIC was found to be 1 µg/mL (≈ 1.87 µM) with Staphylococcus aureus [19] and 2 µg/mL (≈ 3.74 µM) with Staphylococcus aureus [20]. Besides, the fAUC/MIC in series [22] and in [23] was 3 in each case.
